Experimental data: ChEMBL document CHEMBL4364248, “Discovery of 1,2,4-oxadiazole-Containing hydroxamic acid derivatives as histone deacetylase inhibitors potential application in cancer therapy” (Eur J Med Chem, 2019)
Activity calls are given as the source filed them. The rule behind the calls is not given here.

Assays:
JeKo-1 [1] = test: Cell cycle arrest in human JeKo1 cells assessed as accumulation at G1 phase at 1000 nM after 24 hrs by propidium iodide staining based flow cytometric analysis (reference value: 63.16 %); type: functional
[2] = Clearance in Sprague-Dawley rat at 5 mg/kg, iv measured upto 24 hrs by LC-MS/MS analysis; type: ADME, organism-based; details: in vivo
Outline: (§1)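 SD rats (200-250 g), six per time point, given 5 mg/kg as a tail-vein bolus or orally. Blood was taken by cardiac puncture before dosing and at 5, 15, 30, 45 min and 1, 2, 4, 6, 8, 10, 12 and 24 h. Plasma was spun at 4000 g for 15 min at 4 °C and stored at -80 °C. Analysis was LC-MS/MS with multiple-reaction monitoring, followed by noncompartmental analysis.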

[3] = Antiproliferative activity against human ARD cells after 72 hrs by MTT assay; type: functional, cell-based
[4] = Cmax in Sprague-Dawley rat at 5 mg/kg, po measured upto 24 hrs by LC-MS/MS analysis; type: ADME, organism-based; design: dose 5 mg/kg, route oral; details: in vivo; outline: as §1
JeKo-1 [5] = test: Induction of apoptosis in human JeKo1 cells assessed as late apoptotic cells at 10 nM after 48 hrs by annexin V-FITC/propidium iodide staining-based flow cytometric method (reference value: 3.07 %); type: functional
Outline: (§2)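 Jeko-1 cells were grown in RPMI-1640 with 10% FBS at 37 °C under 5% CO2. They were exposed to 0, 10, 100 or 1000 nM for 48 h, then apoptosis induction was analysed.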

SK-OV-3 = test: Antiproliferative activity against human SKOV3 cells after 72 hrs by MTT assay; type: functional, cell-based; details: SK-OV-3, 72 h
JeKo-1 [6] = test: Induction of apoptosis in human JeKo1 cells assessed as late apoptotic cells at 100 nM after 48 hrs by annexin V-FITC/propidium iodide staining-based flow cytometric method (reference value: 3.07 %); type: functional; outline: as §2
Histone deacetylase 4 = Histone deacetylase 4 (Homo sapiens, UniProt P56524); test: Inhibition of recombinant full length human HDAC4 expressed in sf9 insect cells using Ac-peptide-AMC as substrate after 1 hr by fluorescence assay
[7] = Half life in Sprague-Dawley rat plasma at 5 mg/kg, po measured upto 24 hrs by LC-MS/MS analysis; type: ADME, organism-based; outline: as §1
[8] = Toxicity in NOD/SCID mouse xenografted with human Daudi cells assessed as abnormal behavior at 20 mg/kg, po treated on day 1,3 and 5 per week and measured for every 2 days; type: organism-based; details: in vivo, 48 h
Outline: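 Female NOD/SCID mice (5–6 weeks) bearing s.c. Daudi xenografts, six per group. Dosing was 10 mg/kg i.v. or 20 mg/kg p.o. in 8% HP-β-CD on days 1, 3 and 5 weekly. Behaviour was observed, and organ tissues were collected at sacrifice for H&E staining.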

Leukemia cell = test: Antiproliferative activity against human AML patient derived primary leukemia cells after 72 hrs by MTT assay; type: functional, cell-based
JeKo-1 [9] = test: Cell cycle arrest in human JeKo1 cells assessed as accumulation at S phase at 10 nM after 24 hrs by propidium iodide staining based flow cytometric analysis (reference value: 26.13 %); type: functional
[10] = biological target: Polyamine deacetylase HDAC10 (Homo sapiens, UniProt Q969S8); test: Inhibition of recombinant N-terminal FLAG-tagged human HDAC10 (2 to 631 residues) expressed in baculovirus infected Sf9 cells using Ac-peptide-AMC as substrate after 1 hr by fluorescence assay
JeKo-1 [11] = test: Induction of apoptosis in human JeKo1 cells assessed as necrotic cells at 10 nM after 48 hrs by annexin V-FITC/propidium iodide staining-based flow cytometric method (reference value: 2.03 %); type: functional; outline: as §2
Daudi [12] = test: Antitumour activity against human Daudi cells xenografted in NOD/SCID mouse assessed as increase in acetylated H4 expression at 10 mg/kg, iv treated on day 1,3 and 5 per week by immunohistochemical analysis; type: functional, organism-based
Outline: (§3)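 Daudi s.c. xenografts in female NOD/SCID mice (5–6 weeks) were randomized six per group at 100–200 mm3. Dosing was 10 mg/kg i.v. or 20 mg/kg p.o. in 8% HP-β-CD on days 1, 3 and 5 weekly. Tumors were collected at study end for immunohistochemistry, with comparison to the control group.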

JeKo-1 [13] = test: Induction of apoptosis in human JeKo1 cells assessed as late apoptotic cells at 1000 nM after 48 hrs by annexin V-FITC/propidium iodide staining-based flow cytometric method (reference value: 3.07 %); type: functional; outline: as §2
JeKo-1 [14] = test: Cell cycle arrest in human JeKo1 cells assessed as accumulation at G1 phase at 10 nM after 24 hrs by propidium iodide staining based flow cytometric analysis (reference value: 63.16 %); type: functional
Daudi [15] = test: Antitumour activity against human Daudi cells xenografted in NOD/SCID mouse assessed as DNA damage at 10 mg/kg, iv treated on day 1,3 and 5 per week; type: functional, organism-based; outline: as §3
Ramos = test: Antiproliferative activity against human Ramos cells after 72 hrs by MTT assay; type: functional, cell-based
Histone deacetylase 5 = Histone deacetylase 5 (Homo sapiens, UniProt Q9UQL6); test: Inhibition of recombinant full length N-terminal GST-tagged human HDAC5 expressed in baculovirus infected Sf9 cells using Ac-peptide-AMC as substrate after 1 hr by fluorescence assay
JeKo-1 [16] = test: Induction of apoptosis in human JeKo1 cells assessed as early apoptotic cells at 1000 nM after 48 hrs by annexin V-FITC/propidium iodide staining-based flow cytometric method (reference value: 3.34 %); type: functional; outline: as §2
JeKo-1 [17] = test: Induction of apoptosis in human JeKo1 cells assessed as early apoptotic cells at 10 nM after 48 hrs by annexin V-FITC/propidium iodide staining-based flow cytometric method (reference value: 3.34 %); type: functional; outline: as §2
JeKo-1 [18] = test: Induction of apoptosis in human JeKo1 cells after 48 hrs by annexin V-FITC/propidium iodide staining-based flow cytometric method; type: functional, cell-based; outline: as §2
[19] = Oral bioavailability in Sprague-Dawley rat at 5 mg/kg measured upto 24 hrs by LC-MS/MS analysis; type: ADME, organism-based; details: in vivo; outline: as §1
MCF7 = test: Antiproliferative activity against human MCF7 cells after 72 hrs by MTT assay; type: functional, cell-based; details: MCF7, 72 h
Histone deacetylase 2 = Histone deacetylase 2 (Homo sapiens, UniProt Q92769); test: Inhibition of recombinant full length human HDAC2 expressed in sf9 insect cells using Ac-peptide-AMC as substrate after 1 hr by fluorescence assay; type: cell-based
JeKo-1 [20] = test: Cell cycle arrest in human JeKo1 cells assessed as accumulation at G1 phase at 100 nM after 24 hrs by propidium iodide staining based flow cytometric analysis (reference value: 63.16 %); type: functional
JeKo-1 [21] = test: Cell cycle arrest in human JeKo1 cells assessed as accumulation at S phase at 100 nM after 24 hrs by propidium iodide staining based flow cytometric analysis (reference value: 26.13 %); type: functional
JeKo-1 [22] = test: Induction of apoptosis in human JeKo1 cells assessed as necrotic cells at 1000 nM after 48 hrs by annexin V-FITC/propidium iodide staining-based flow cytometric method (reference value: 2.03 %); type: functional; outline: as §2
[23] = Cmax in Sprague-Dawley rat at 5 mg/kg, iv measured upto 24 hrs by LC-MS/MS analysis; type: ADME, organism-based; design: dose 5 mg/kg, route intravenous; details: in vivo; outline: as §1
MM1.S = test: Antiproliferative activity against human MM1S cells after 72 hrs by MTT assay; type: functional, cell-based

Polyamine deacetylase HDAC10, sequence (Q969S8 whole entry, the tested form may be a part): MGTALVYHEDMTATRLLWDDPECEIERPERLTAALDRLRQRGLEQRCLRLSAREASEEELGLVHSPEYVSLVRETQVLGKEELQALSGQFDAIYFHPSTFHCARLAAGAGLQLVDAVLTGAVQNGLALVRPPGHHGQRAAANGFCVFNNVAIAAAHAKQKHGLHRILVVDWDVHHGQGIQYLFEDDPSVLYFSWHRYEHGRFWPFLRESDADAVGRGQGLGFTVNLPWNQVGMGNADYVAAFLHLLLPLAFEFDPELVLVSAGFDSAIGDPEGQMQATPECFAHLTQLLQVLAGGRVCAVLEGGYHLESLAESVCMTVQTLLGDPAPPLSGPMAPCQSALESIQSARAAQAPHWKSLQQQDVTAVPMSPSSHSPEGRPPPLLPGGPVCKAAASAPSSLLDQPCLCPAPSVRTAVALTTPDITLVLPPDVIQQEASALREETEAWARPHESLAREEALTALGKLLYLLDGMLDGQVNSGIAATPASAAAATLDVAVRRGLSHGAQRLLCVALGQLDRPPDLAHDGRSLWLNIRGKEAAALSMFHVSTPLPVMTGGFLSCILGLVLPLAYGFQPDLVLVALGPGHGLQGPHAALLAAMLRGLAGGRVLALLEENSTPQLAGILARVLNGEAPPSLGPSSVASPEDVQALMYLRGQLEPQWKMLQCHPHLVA
Histone deacetylase 4, sequence (P56524 whole entry): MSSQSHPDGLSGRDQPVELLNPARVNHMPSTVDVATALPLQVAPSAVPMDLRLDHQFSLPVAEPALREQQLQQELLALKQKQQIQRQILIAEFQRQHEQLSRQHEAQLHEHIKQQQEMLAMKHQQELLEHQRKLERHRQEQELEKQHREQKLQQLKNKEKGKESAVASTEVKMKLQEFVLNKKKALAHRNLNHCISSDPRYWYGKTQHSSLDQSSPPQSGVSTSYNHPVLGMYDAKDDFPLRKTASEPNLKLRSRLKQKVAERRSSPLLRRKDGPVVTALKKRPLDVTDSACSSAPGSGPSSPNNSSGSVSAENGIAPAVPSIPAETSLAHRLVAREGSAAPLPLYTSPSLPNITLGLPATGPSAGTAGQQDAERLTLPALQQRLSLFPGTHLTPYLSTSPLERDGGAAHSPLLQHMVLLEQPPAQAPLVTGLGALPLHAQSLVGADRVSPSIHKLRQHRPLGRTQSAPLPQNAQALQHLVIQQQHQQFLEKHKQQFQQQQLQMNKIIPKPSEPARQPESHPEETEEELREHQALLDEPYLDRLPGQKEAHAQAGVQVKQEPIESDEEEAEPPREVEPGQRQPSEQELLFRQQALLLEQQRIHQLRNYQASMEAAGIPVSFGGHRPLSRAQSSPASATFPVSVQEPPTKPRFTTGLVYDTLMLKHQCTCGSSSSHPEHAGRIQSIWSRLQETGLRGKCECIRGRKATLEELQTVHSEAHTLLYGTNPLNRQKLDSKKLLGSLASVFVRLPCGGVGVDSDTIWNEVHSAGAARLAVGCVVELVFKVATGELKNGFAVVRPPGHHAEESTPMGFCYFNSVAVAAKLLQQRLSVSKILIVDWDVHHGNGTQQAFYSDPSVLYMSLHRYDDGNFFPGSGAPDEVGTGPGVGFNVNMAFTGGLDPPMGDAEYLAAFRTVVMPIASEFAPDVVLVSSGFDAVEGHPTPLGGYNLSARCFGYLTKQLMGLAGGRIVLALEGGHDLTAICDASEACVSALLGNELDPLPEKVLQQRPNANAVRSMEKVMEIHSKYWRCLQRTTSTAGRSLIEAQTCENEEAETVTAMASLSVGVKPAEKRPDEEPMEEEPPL
Histone deacetylase 5, sequence (Q9UQL6 whole entry): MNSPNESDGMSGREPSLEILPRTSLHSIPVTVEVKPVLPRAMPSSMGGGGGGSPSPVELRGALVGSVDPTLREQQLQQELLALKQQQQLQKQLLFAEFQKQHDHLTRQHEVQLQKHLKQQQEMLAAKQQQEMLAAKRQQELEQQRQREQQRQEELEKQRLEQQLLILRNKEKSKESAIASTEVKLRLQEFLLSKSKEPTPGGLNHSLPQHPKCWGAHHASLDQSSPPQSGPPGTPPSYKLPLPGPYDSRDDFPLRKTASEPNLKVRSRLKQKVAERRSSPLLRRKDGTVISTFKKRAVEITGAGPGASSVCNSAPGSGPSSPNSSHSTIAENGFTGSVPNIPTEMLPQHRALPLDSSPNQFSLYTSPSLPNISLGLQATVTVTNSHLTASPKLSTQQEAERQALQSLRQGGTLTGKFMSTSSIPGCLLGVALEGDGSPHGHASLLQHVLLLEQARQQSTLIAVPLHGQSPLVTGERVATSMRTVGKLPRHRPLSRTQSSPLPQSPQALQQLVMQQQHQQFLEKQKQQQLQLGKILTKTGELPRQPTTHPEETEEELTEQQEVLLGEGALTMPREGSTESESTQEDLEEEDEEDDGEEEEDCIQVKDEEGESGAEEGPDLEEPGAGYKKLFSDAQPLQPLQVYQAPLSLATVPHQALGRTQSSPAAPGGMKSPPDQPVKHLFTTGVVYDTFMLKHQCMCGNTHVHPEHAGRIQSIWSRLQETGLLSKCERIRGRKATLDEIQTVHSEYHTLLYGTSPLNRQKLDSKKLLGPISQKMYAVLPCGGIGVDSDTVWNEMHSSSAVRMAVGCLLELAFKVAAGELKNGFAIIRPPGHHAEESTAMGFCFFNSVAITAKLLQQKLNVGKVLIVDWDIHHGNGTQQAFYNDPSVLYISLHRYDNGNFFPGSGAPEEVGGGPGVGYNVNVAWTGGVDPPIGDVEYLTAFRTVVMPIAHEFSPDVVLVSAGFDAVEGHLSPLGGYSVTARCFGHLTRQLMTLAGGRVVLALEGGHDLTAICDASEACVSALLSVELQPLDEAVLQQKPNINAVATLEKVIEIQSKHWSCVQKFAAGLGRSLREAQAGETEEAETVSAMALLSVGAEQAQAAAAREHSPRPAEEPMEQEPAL
Histone deacetylase 2, sequence (Q92769 whole entry): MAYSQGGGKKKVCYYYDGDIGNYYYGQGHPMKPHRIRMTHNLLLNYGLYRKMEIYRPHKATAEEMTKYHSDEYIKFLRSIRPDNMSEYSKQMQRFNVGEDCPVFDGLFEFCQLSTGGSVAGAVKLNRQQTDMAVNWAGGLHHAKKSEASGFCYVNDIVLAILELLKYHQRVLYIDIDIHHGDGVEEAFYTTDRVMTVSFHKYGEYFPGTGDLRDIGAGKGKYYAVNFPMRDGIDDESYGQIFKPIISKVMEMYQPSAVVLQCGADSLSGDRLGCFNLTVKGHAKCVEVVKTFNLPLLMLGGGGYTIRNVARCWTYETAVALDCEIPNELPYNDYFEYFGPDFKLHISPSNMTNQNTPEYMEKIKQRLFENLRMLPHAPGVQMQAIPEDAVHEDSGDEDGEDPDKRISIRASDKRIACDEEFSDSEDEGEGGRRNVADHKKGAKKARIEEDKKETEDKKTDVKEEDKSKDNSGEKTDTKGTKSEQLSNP

Q: For Cc1ccc(CN2CCC(c3noc(CN(C)c4ncc(C(=O)NO)cn4)n3)CC2)cc1, which Activity (JeKo-1 [1]) is on record?
A: 82.86%

Q: What about the clearance [2] of the same compound?
A: 198 mL/min/kg

Q: And the IC50 [3]?
A: 44.9 nM

Q: And the Cmax [4]?
A: 241 ng/mL

Q: What about the Activity (JeKo-1 [5]) of the same compound?
A: 2.24%

Q: And the IC50 (SK-OV-3)?
A: 20.5 nM

Q: And the Activity (JeKo-1 [6])?
A: 17.3%

Q: What about the IC50 (Histone deacetylase 4) of the same compound?
A: 473 nM

Q: What about the half-life [7] of the same compound?
A: 1.01 h

Q: What about the Activity [8] of the same compound?
A: Non-Toxic

Q: What about the IC50 (Leukemia cell) of the same compound?
A: 21.2 to 61.1 nM

Q: What about the Activity (JeKo-1 [9]) of the same compound?
A: 24%

Q: And the IC50 [10]?
A: 102 nM

Q: And the Activity (JeKo-1 [11])?
A: 0.39%

Q: What about the Activity (Daudi [12]) of the same compound?
A: Active

Q: What about the Activity (JeKo-1 [13]) of the same compound?
A: 30.4%

Q: What about the Activity (JeKo-1 [14]) of the same compound?
A: 66.88%

Q: What about the Activity (Daudi [15]) of the same compound?
A: Active

Q: And the IC50 (Ramos)?
A: 17.8 nM

Q: And the IC50 (Histone deacetylase 5)?
A: 540 nM

Q: And the Activity (JeKo-1 [16])?
A: 42.7%

Q: And the Activity (JeKo-1 [17])?
A: 5.57%

Q: And the Activity (JeKo-1 [18])?
A: Dose-dependent effect

Q: What about the bioavailability [19] of the same compound?
A: 53.5%

Q: And the IC50 (MCF7)?
A: 14.4 nM

Q: And the IC50 (Histone deacetylase 2)?
A: 3.6 nM

Q: And the Activity (JeKo-1 [20])?
A: 80.74%

Q: What about the Activity (JeKo-1 [21]) of the same compound?
A: 8.5%

Q: What about the Activity (JeKo-1 [22]) of the same compound?
A: 0.096%

Q: What about the Cmax [23] of the same compound?
A: 955 ng/mL

Q: What about the IC50 (MM1.S) of the same compound?
A: 9.8 nM
